Structures are written as SMILES. Calls of active or inactive are those of the source. No cut-off for these calls is given here.

For assay [1], the system named is Cricetinae gen. sp. The assay can be described thus: Activity of compound the was expressed as ratio of active hamster tracheal organ cultures(TOC) to the total cultures at 10e-12 M concentration; 6/15. It is filed as functional, Cricetulus griseus, Trachea. An outline of the steps: (§1)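 Tracheal organ cultures came from vitamin A-deficient hamsters. Each culture was scored for reversal of keratinization and reported as active cultures out of total cultures at each retinoid concentration tested (10⁻⁸ to 10⁻¹² M). The protocol followed earlier published methods.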

The test system of assay [2] is Cricetinae gen. sp. Nature of the assay: Activity of compound the was expressed as ratio of active hamster tracheal organ cultures(TOC) to the total cultures at 10e-10 M concentration; 15/15. The assay is classed as functional, Cricetulus griseus, Trachea. An outline of the steps:
as §1

Assay [3] deals with Cricetinae gen. sp. Nature of the assay: Activity of compound the was expressed as ratio of active hamster tracheal organ cultures(TOC) to the total cultures at 10e-11 M concentration; 15/15. It is filed as functional, Cricetulus griseus, Trachea. An outline of the steps: as §1
Assay [4] relates to Cricetinae gen. sp. Nature of the assay: Molarity required to effect reversal of keratinization in 50% of cultures. It is filed as functional, Cricetulus griseus.
For assay [5], the species on record is Mus musculus. The assay can be described thus: Tested for relative activity in a 20-week anti-papilloma experiment in female CD-1 mice at dose 0.17 nmol. The assay is classed as functional. An outline of the steps: (§2)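 Female Charles River CD-1 mice, 8 weeks old, in random groups of 25–30, were shaved 2 days before initiation with 200 nmol DMBA in acetone on the back. From 2 weeks on, 8.5 nmol TPA was applied twice weekly for 20 weeks. Retinoid in 0.2 mL acetone, or acetone alone for controls, was given 1 h before each TPA dose. Papillomas were counted weekly, and mean papillomas per mouse were compared with controls at 20 weeks.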

The species entered for assay [6] is Mus musculus. The assay can be described thus: Tested for relative activity in a 20-week anti-papilloma experiment in female CD-1 mice at dose 1.7 nmol. It is filed as functional. An outline of the steps:
as §2

Assay [7] is filed under the species Mus musculus. Nature of the assay: Tested for relative activity in a 20-week anti-papilloma experiment in female CD-1 mice at dose 17 nmol; e-Animalsdied at 3-7 weeks. The assay is classed as functional, organism-based. An outline of the steps:
as §2

The species named for assay [8] is Mus musculus. The assay can be described thus: Percent decrease in average number of papillomas 0.17 at dose*-p<0.001. The assay is classed as functional. An outline of the steps:
as §2

Assay [9] is filed under the species Mus musculus. Nature of the assay: Percent decrease in average number of papillomas 1.7 at dose*-p<0.001. It is filed as functional. An outline of the steps: as §2
For assay [10], the target named is T1, Ornithine decarboxylase (Mus musculus) (UniProt P00860).
T1 sequence (whole entry): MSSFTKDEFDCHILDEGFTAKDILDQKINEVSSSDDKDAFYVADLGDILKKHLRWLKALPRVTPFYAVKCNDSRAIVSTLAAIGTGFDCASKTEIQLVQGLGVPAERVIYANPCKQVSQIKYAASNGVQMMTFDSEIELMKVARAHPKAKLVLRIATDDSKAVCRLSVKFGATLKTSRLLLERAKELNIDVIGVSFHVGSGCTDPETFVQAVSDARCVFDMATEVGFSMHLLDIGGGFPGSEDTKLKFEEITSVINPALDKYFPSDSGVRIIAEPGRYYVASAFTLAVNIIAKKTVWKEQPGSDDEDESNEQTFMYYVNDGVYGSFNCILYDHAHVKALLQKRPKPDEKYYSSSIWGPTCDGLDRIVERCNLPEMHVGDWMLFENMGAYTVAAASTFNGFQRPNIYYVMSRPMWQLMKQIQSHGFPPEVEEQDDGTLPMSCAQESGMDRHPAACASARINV
The assay can be described thus: TInhibition of the induction of ornithine decarboxylase in mouse epidermis by the tumor promoter 12-O-tetradecanoylphorbol-13-acetate (ODC) at dose 1.7 nmol*-p<0.001.

In assay [11] the target is T1, Ornithine decarboxylase (Mus musculus). Nature of the assay: Inhibition of the induction of ornithine decarboxylase in mouse epidermis by the tumor promoter 12-O-tetradecanoylphorbol-13-acetate (ODC) at dose 17 nmol*-p<0.001.
The nature of assay [12]: Mortality range in days at dose 20 umol/kg day; 6-8. The assay is classed as functional, Mus musculus. An outline of the steps: (§3)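 Adult female Swiss mice (20–25 g) had chow and water ad libitum. The retinoid was homogenized as a suspension in aqueous 8% Cremophor EL plus 10% propylene glycol. It was given ip as 10 weekday injections over 14 days. Controls received vehicle alone. Survivors were weighed on days 1, 5, 10 and 15, and dates of death were recorded. Survival was scored at days 8 and 15.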

Assay [13] can be described thus: Mortality range in days at dose 30 umol/kg day; 10-15. It is filed as functional, Mus musculus. An outline of the steps: as §3
Assay [14] in a line: Mortality range in days at dose 30 umol/kg day; 7-10. The assay is classed as functional, Mus musculus. An outline of the steps:
as §3

Assay [15] is described as follows: Mortality range in days at dose 30 umol/kg day; 7-11. The assay is classed as functional, Mus musculus. An outline of the steps:
as §3

Assay [16] in a line: Percent survivors at dose 1.0 umol/kg day. The assay is classed as functional, Mus musculus. An outline of the steps: as §3
Assay [17] can be described thus: Percent survivors at dose 10 umol/kg day. The assay is classed as functional, Mus musculus. An outline of the steps: as §3
Assay [18] in a line: Percent survivors at dose 30 umol/kg day. The assay is classed as functional, Mus musculus. An outline of the steps:
as §3

The species named for assay [19] is Mus musculus. Nature of the assay: Tested for relative activity in a 20-week anti-papilloma experiment in female CD-1 mice at dose 170 nmol;d- Animals died at 1-2 weeks. It is filed as functional, organism-based. An outline of the steps: as §2
Assay [20] is described as follows: Percent survivors at dose 3.3 umol/kg day. It is filed as functional, Mus musculus. An outline of the steps:
as §3

For orientation: inhibition means the change of the read-out against control, counted positive when it falls. For `C/C(=C\c1ccc(C(=O)O)cc1)c1ccc2c(c1)C(C)(C)CCC2(C)C`, the Activity is 6% with Cricetinae gen. sp. [1]; 15% in the assay with Cricetinae gen. sp. [2]; 15% in the assay with Cricetinae gen. sp. [3]; 73% in the assay filed under Mus musculus [5]; 50% in the assay listed under Mus musculus [6]. In the assay on Cricetinae gen. sp. [4], the ED50 came out at 1e-12. Also, the outcome in the assay listed under Mus musculus [7] and in the assay listed under Mus musculus [19] was inactive. Besides, the results for the Decrease in the assay filed under Mus musculus [8] and in the assay listed under Mus musculus [9] were 62.9% and 92.3%, respectively. Besides, the inhibition in [10] came out at 89%; in assay [11], 91%. Besides, the Mortality range in [12] was found to be 8 days; in assay [13] it was 15 days; in assay [14], 10 days; in [15], 11 days. Further, the “Survivors at day 8” value in [16] is recorded as 100%; in assay [17], 87%; in assay [18] it was 50%; in assay [20], 97%. Moreover, the “Survivors at day 15” value was 30% in assay [16], 0% in assay [17], 0% in [18] and 0% in assay [20].

These data come from ChEMBL document CHEMBL1122522, “Conformationally restricted retinoids” (1984).
